In ChEMBL document CHEMBL4627351, “Synthesis, biological evaluation and structure-activity relationships of 5-arylidene tetramic acids with antibacterial activity against methicillin-resistant Staphylococcus aureus” (Bioorg Med Chem Lett, 2020):
Values after ≈ are worked out from the molar mass of the structure shown.

What was measured:
[1] = tested on: Staphylococcus aureus; test: Antibacterial activity against methicillin-resistant Staphylococcus aureus ATCC 43300 assessed as reduction in bacterial growth by CLSI protocol based broth microdilution method; format: functional
Method in brief: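 Dose-response broth assay in duplicate, 8 points from 0.25 to 32 µg/mL, against MRSA ATCC 43300, with a positive antibiotic control. MIC is the lowest concentration giving full growth inhibition, per CLSI guidelines.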

[2] = Cytotoxicity against human HEK293 cells; format: cell-based
[3] = tested on: Erythrocyte; test: Hemolytic activity against human RBC; format: ADME, cell-based
[4] = tested on: Staphylococcus aureus; test: Antibacterial activity against methicillin-resistant Staphylococcus aureus ATCC 43300 assessed as reduction in bacterial growth at 32 ug/ml by CLSI protocol based broth microdilution method relative to control; format: functional
Method in brief: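 Primary single-concentration broth screen at 32 µg/mL in duplicate (n = 2) against MRSA ATCC 43300. Mean % growth inhibition was calculated relative to growth and media controls.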

Compound: CCCCCCCCCC(=O)C1=C(O)/C(=C/c2ccccc2)N(C(C)=O)C1=O
- MIC [1]: 4 µg/mL (≈ 10.4 µM)
- CC50 [2]: > 32 µg/mL
- HC10 [3]: 20.4 µg/mL

Compound: CCCCCCCC(=O)C1=C(O)/C(=C/c2ccccc2)N(C(C)=O)C1=O
- MIC [1]: 4 µg/mL (≈ 11.3 µM)
- CC50 [2]: > 32 µg/mL
- HC10 [3]: > 32 µg/mL

Compound: CCCCCCCCCCCCCC(=O)C1=C(O)/C(=C/c2ccccc2)N(C(C)=O)C1=O
- MIC [1]: 4 µg/mL (≈ 9.1 µM)
- CC50 [2]: > 32 µg/mL
- HC10 [3]: > 32 µg/mL

Compound: CCCCCCCCCCCCCCCC(=O)C1=C(O)/C(=C/c2ccccc2)N(C(C)=O)C1=O
- MIC [1]: 4 µg/mL (≈ 8.55 µM)
- CC50 [2]: > 32 µg/mL
- HC10 [3]: > 32 µg/mL

Compound: CC(=O)C1=C(O)/C(=C/c2ccc(Cl)cc2)N(C(C)=O)C1=O
- inhibition at 32 µg/mL [4]: 45.1%

Compound: CCCC(=O)C1=C(O)/C(=C/c2ccc(OC)cc2)N(C(C)=O)C1=O
- inhibition at 32 µg/mL [4]: 73.1 to 99.2%
- MIC [1]: 32 µg/mL (≈ 97.2 µM)
- CC50 [2]: > 32 µg/mL
- HC10 [3]: > 32 µg/mL

Compound: CC(=O)C1=C(O)/C(=C/c2ccc(C(F)(F)F)cc2)N(C(C)=O)C1=O
- inhibition at 32 µg/mL [4]: 61.7%
- MIC [1]: > 32 µg/mL
- CC50 [2]: > 32 µg/mL
- HC10 [3]: > 32 µg/mL

Compound: CC(=O)N1C(=O)C(C(=O)c2ccccc2)=C(O)/C1=C/c1ccccc1
- inhibition at 32 µg/mL [4]: 73.1 to 99.2%

Compound: CC(=O)C1=C(O)/C(=C/c2ccc([N+](=O)[O-])cc2)N(C(C)=O)C1=O
- inhibition at 32 µg/mL [4]: 38.6%

Compound: CC(=O)C1=C(O)/C(=C/c2ccccc2)N(C(C)=O)C1=O
- inhibition at 32 µg/mL [4]: 22.9 to 25.5%
- MIC [1]: > 32 µg/mL
- CC50 [2]: > 32 µg/mL
- HC10 [3]: > 32 µg/mL

Compound: CCCC(=O)C1=C(O)/C(=C/c2ccccc2)N(C(C)=O)C1=O
- inhibition at 32 µg/mL [4]: 73.1 to 99.2%
- MIC [1]: 32 µg/mL (≈ 107 µM)
- CC50 [2]: > 32 µg/mL
- HC10 [3]: > 32 µg/mL
